# Bioassay records (PubChem BioAssay)
# INS promoter act: activators of insulin promoter-driven GFP, primary screen, imaging, TRM-6 cells (human fetal islet line), eGFP reporter, cell count; plate-scaled: unstimulated 0, stimulated control 100; activation, % at 2 µM; actives 0.81% (n = 130,000); AID 1296, 2008;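 active = activation at 2 µM above a set limit, confirmed on inspection of the cell images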;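 note: share of cells whose green reporter signal exceeds an intensity cutoff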
#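 test system = TRM-6 insulin promoter–eGFP reporter cells | benchmarks = stimulated versus unstimulated wells as plate controls | read-out basis = percent cells above green-intensity threshold, converted to percent activation versus plate controls | detection = fixed-cell fluorescence microscopy, eGFP plus Hoechst | incubation = tamoxifen pre-incubation 15 h overnight, then compound exposure 48 h at 37 °C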
# Starred values were filed as active, the others as inactive; [ ] = remark or other dose. Shown is part of a subset that was picked to be rich in hits.
SMILES,INS promoter act
Cc1nn(Cc2ccc(C(=O)Nc3ccc(Br)c4cccnc34)o2)c(C)c1Br,331
CCn1cc(C(=O)N2CCN(c3ccccn3)CC2)c(=O)c2cc(S(=O)(=O)N(C)C3CCCCC3)ccc21,7
CCOC(=O)CCC(=O)c1c(C)oc2ccc(OC)cc12,50
Cc1nnc(N2CCOCC2)c2nn(-c3cccc(Cl)c3)c(C)c12,233*
COC(=O)Cc1ccc(NC(=S)Nc2ccc(N3CCOCC3)cc2)cc1,-6
COc1ccc(Cl)cc1NC(=O)c1ccco1,-6
O=c1cc(CS(=O)(=O)c2ccccc2)nc(-c2ccncc2)[nH]1,331*
COc1ccc(N2CCN(CCNC(=O)C3CCN(S(=O)(=O)c4cccs4)CC3)CC2)cc1,0
O=C(NC1CCCCC1)C(c1cc2c(cc1[N+](=O)[O-])OCO2)N1CCCCC1 (centres undefined),0
CCOc1cccc(C(=O)NC(=S)NCc2cccnc2)c1,-7
N#C/C(=C\C1=C(N2CCOCC2)C(=C\c2ccc(Cl)cc2)/CC1)C(=O)Nc1ccccc1F,614*[fluoresces]
CN1CCC/C1=C/C=C1\SC(=S)NC1=O,-10
CCOc1ccc(-c2c(C(=O)N/N=C/c3ccc(OC)cc3)nnn2-c2nonc2N)cc1,8
CCC(=O)N(c1ccc(F)cc1)C1C=CS(=O)(=O)C1 (centres undefined),0
CCOC(=O)c1ccccc1NC(=O)Cn1cnc2c(cnn2-c2ccc(OC)cc2)c1=O,-75
CCOc1ccc(NS(=O)(=O)c2ccc(OC)c(NC(=O)c3ccc4c(c3)OCCO4)c2)cc1,0
COc1ccc(/C=C2/C(=O)N(c3nc4ccccc4s3)N=C2CSc2ccc(Cl)cc2)cc1,-7
CC1=C/C(=N\Nc2ccccc2[N+](=O)[O-])CC(C)(C)C1,0
O=C1/C(=C/c2ccco2)CCC1C1CCCC1 (centres undefined),-7
CC(=O)N(C)c1ccc(NC(=O)c2ccco2)cc1,-3
Cc1nn(Cc2ccc(Cl)cc2)c(C)c1NC(=O)CCCn1nc([N+](=O)[O-])c(Cl)c1C,-7
N#C/C(=C(/O)C(Cl)c1ccccc1)c1nc2ccccc2s1 (centres undefined),-3
CC(=O)c1cccc(NC(=O)C(CC(C)C)NC(=O)C2CCCCC2)c1 (centres undefined),-7
c1ccc(SSc2ccccc2)cc1,0
CCN1C(c2ccccc2)=C(c2ccccc2)S/C1=C\C=C1/SC(=S)N(C)C1=O,5
SMILES,INS promoter act
Cc1ccc(C(=O)N(C)c2nnc(-c3ccncc3)s2)cc1,0
Cc1ccc(-c2nnc(SCc3ccc(C#N)cc3)n2Cc2ccco2)cc1,3
CCc1c(C)c(C#N)c2nc3ccccc3n2c1NCC1CCCO1 (centres undefined),79*
CN(CC(=O)Nc1ccc(F)cc1)C(=O)COc1ccc(C(=O)c2ccccc2)cc1,0
Cc1noc(C)c1CSc1nnc(C)c(=O)[nH]1,-78
COC(=O)CSc1nc(-c2ccccc2)nc2ccccc12,-5
COCCCN(C(=S)Nc1cccc(Cl)c1)C(C)c1ccncc1 (centres undefined),5
CC[n+]1c(/C=C/Nc2ccccc2)oc2ccccc21,138*
Nc1cccc(-c2ccc(CO)o2)c1,7
COc1ccccc1CC(=O)Nc1cc(Cl)ccc1O,-5
CCN1CCCc2cc(CN(CCN3CCOCC3)C(=S)Nc3ccccc3C)ccc21,-8
CC(=O)Nc1cc(Cl)ccc1OS(=O)(=O)c1ccc(C)cc1,-6
O=C(c1cccc(S(=O)(=O)N2CCc3ccccc3C2)c1)N1CCN(c2ccc(O)cc2)CC1,107
CCOc1cc(S(=O)(=O)Nc2ccccn2)ccc1F,464*
COc1ccc(CCNC(=O)CNS(=O)(=O)c2cccs2)cc1OC,-10
CCOc1ccccc1C(=O)N[C@H](C(=O)OCc1cc([N+](=O)[O-])cc2c1OCOC2)C(C)C,-3
CCC(C)C(=O)NCCc1ccc(S(N)(=O)=O)cc1 (centres undefined),0
O=C(N/N=C/C1=C(N2CCOCC2)C(=C\c2ccccc2)/CC1)Nc1ccccc1,6
CCN(CC)S(=O)(=O)c1ccc(OC)c(NC(=S)Nc2ccc(C)c(C)c2)c1,0
COc1ccc(C2N(Cc3ccccc3)CCN2Cc2ccccc2)cc1[N+](=O)[O-],6
CC(C)n1nnnc1SCC(=O)NCCc1ccccc1,75*
O=C(Nc1cc(C(F)(F)F)ccc1N1CCOCC1)c1cncc(Br)c1,-4
CCn1c(=O)cc(OCC(=O)NCCc2cccc(C)c2)c2ccccc21,129*
COc1ccc(CC(=O)Nc2cccc(-c3ccc4nnc(C)n4n3)c2)cc1,0
Cc1nn(C)c(Cl)c1C(=O)NCC(=O)NCc1ccccc1,0
SMILES,INS promoter act
CCOC(=O)c1sc2nc(C)[nH]c(=S)c2c1C,-79
COCCn1c(C)cc(C(=O)CN2CCCCC2)c1C,7
CCOC(=O)c1c(NC(C)=O)sc2c1CCC(C=NCCCN(CC)CC)=C2Sc1ccccc1,181
CS(=O)(=O)N1CCN(C(=O)c2cc(-c3ccccc3)nc3ccccc23)CC1,9
O=C(COCc1nc2ccccc2c(=O)[nH]1)NCC1CCCCC1,486*
Cc1cccc(OCc2nnc(SCC(=O)Nc3cccc(C(=O)N4CCOCC4)c3)o2)c1C,0
COC(=O)c1cc2sccc2n1CC(=O)N1CCCc2ccccc21,193*
CC(OC(=O)CCc1nc2ccccc2c(=O)[nH]1)C(=O)c1ccc(Br)cc1 (centres undefined),0
COc1ccc(Nc2nc(-c3cccs3)cs2)cc1,6
COc1ccc(N2C(=O)c3ccc(C(=O)OC(C)C)cc3C2=O)cc1,-64
COc1ccc(C(=O)/C=C/Nc2cccc(O)c2)cc1,80*
CCSc1nc2cc(OC)c(OC)cc2c(=O)n1CC,113
COCCn1c(-c2ccc(-c3ccc([N+](=O)[O-])cc3Br)o2)nc2c1c(=O)[nH]c(=O)n2CC(C)C,114
COc1ccc(CN(C)C(C)C(=O)Nc2ccc(S(=O)(=O)N3CCCC3)cc2)c(OC)c1OC (centres undefined),-7
Cc1occc1-c1nnc(SCC(=O)NCCc2ccccc2)n1C(C)c1ccccc1 (centres undefined),9
C/C(=N\NC(=O)CSc1nc(C)cc(C)n1)c1cccs1,-3
Oc1ccc(-c2csc(-c3ccccc3)n2)cc1O,7
Cc1ccccc1C1CC(=O)NC2=C1C(=O)CCC2 (centres undefined),-9
COC(=O)Cc1ccc(O)c(N)c1,-6
Cc1cc(C(C)(C)C)oc1C(=O)NCCCNC(=O)c1oc(C(C)(C)C)cc1C,-10
COCCN(C(=S)Nc1ccc(C)cc1C)C(C)c1ccco1 (centres undefined),0
COc1cc(/C=N/NC(=O)c2ccc(-c3ccccc3)cc2)cc(OC)c1OC,443*
CCCCNC(=S)NNC(=O)c1ccc(Br)o1,-7
Cc1cc(NC(=O)COC(=O)c2oc3c(ccc4ccccc43)c2C)no1,415*
Nc1c(C(=O)NCc2ccccc2)sc2nc(N3CCOCC3)c3c(c12)CCCC3,8
O=C(CSCc1ccc(Cl)cc1)NCC1CCCO1 (centres undefined),9
CCOC(=O)C1(CC2CCCCO2)CCN(Cc2nc(C(C)C)cs2)CC1 (centres undefined),375*
Cc1ccc(OCC(=O)Nc2ccc(S(=O)(=O)N3CCN(C)CC3)cc2)cc1,406*
